According to ChEMBL document CHEMBL1151736, “Design, synthesis, and biological evaluation of a series of 2-hydroxyisoquinoline-1,3(2H,4H)-diones as dual inhibitors of human immunodeficiency virus type 1 integrase and the reverse transcriptase RNase H domain” (J Med Chem, 2008):

Legend:
[1] = Inhibition of HIV1 RNase H; parameters: species or system Human immunodeficiency virus 1
[2] = system: Human immunodeficiency virus 1; assay: Selectivity ratio of IC50 for HIV1 RNase H to IC50 for HIV1 integrase
How it was run: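 Ratio of the RNase H IC50 to the overall-integrase IC50. For RNase H, recombinant HIV-1 RT (4.5 pmol) was preincubated with compound for 10 min at 37 °C. It then ran 10 min at 37 °C on a 3H-RNA/DNA duplex with 6 mM MgCl2 and 80 mM KCl at pH 8.0, read by TCA-precipitated radioactivity. For integrase, ELISA used 1.6 µM integrase and 7 nM biotin/digoxigenin oligos with 10 mM MgCl2, 1 h at 37 °C.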

[3] = system: Human immunodeficiency virus 1; assay: Antiviral activity against HIV1 3B infected in human MT4 cells assessed as inhibition virus-induced cytopathic effect by MTT assay; assay type: functional, organism-based; conditions: Human immunodeficiency virus 1, 3B
[4] = Cytotoxicity against human MT4 cells by MTT assay; assay type: cell-based
[5] = molecular target: Human immunodeficiency virus type 1 reverse transcriptase (Human immunodeficiency virus 1) (UniProt Q72547); assay: Inhibition of HIV1 reverse transcriptase at 50 uM
How it was run: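 RNA-dependent DNA polymerase activity: recombinant RT preincubated 10 min at 37 °C with compound (1.0, 10.0, 50.0 µM), then 10 min at 37 °C with poly(A)-oligo(dT) 20 µg/mL, 20 µM dTTP plus [3H]dTTP, 5 mM MgCl2, 100 mM KCl, 10 mM DTT, 50 mM Tris-HCl pH 8.0; TCA-precipitated radioactivity on nitrocellulose; percent inhibition.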

[6] = molecular target: T1, Human immunodeficiency virus type 1 integrase (Human immunodeficiency virus 1, UniProt Q7ZJM1)
T1 sequence (Q7ZJM1 whole entry): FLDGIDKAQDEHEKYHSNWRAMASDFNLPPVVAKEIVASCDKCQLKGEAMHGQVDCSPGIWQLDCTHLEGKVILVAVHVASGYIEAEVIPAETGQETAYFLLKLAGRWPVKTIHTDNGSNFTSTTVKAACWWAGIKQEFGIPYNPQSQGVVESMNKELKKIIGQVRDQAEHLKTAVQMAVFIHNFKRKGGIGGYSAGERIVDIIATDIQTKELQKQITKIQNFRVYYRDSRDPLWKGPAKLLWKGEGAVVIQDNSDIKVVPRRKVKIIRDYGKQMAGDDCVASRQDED

[7] = molecular target: T1, Human immunodeficiency virus type 1 integrase; remark: listed apart in the source
[8] = molecular target: T1, Human immunodeficiency virus type 1 integrase; remark: listed apart in the source

`O=C1Cc2ccc(-c3ccc(C(F)(F)F)cc3)cc2C(=O)N1O` showed an IC50 [1] of 10.7 µM, a Ratio IC50 [2] of 5.9 and an EC50 [3] greater than 47 µM. It also gave a CC50 [4] greater than 47 µM, an inhibition [5] of 40% and an IC50 [6] of 1.8 µM.
With `O=C1Cc2ccc(-c3ccc(O)c(O)c3)cc2C(=O)N1O` the IC50 [1] was 6.6 µM, the Ratio IC50 [2] was 11.8 and the EC50 [3] was greater than 89 µM. The CC50 [4] was greater than 89 µM, the inhibition [5] was 70% and the IC50 [6] was 0.56 µM.
In the case of `O=C1Cc2ccc(-c3ccc(O)cc3)cc2C(=O)N1O`, the IC50 [1] is reported as 7.2 µM, the Ratio IC50 [2] is reported as 1.3 and the EC50 [3] is reported as greater than 186 µM. The CC50 [4] was greater than 186 µM, the inhibition [5] was 50% and the IC50 [6] was 5.42 µM.
Compound `O=C(Nc1ccc2c(c1)C(=O)N(O)C(=O)C2)c1ccccc1` has an IC50 [1] of 5.7 µM, a Ratio IC50 [2] of 4.7 and an EC50 [3] of 22 µM. The CC50 [4] was 84 µM, the inhibition [5] was 40% and the IC50 [6] was 1.24 µM.
With `O=C1Cc2ccccc2C(=O)N1O` the IC50 [1] was 5.9 µM, the inhibition [5] was 40% and the IC50 [6] was 6.32 µM.
For `CCCCC(=O)Nc1ccc2c(c1)C(=O)N(O)C(=O)C2`, the IC50 [1] was greater than 80 µM, the Ratio IC50 [2] was greater than 4.2 and the EC50 [3] was greater than 250 µM. The CC50 [4] was greater than 250 µM, the inhibition [5] was 40% and the IC50 [6] was 18.8 µM.
In the case of `O=C(Cc1ccccc1)Nc1ccc2c(c1)C(=O)N(O)C(=O)C2`, the IC50 [1] is reported as greater than 80 µM, the Ratio IC50 [2] is reported as greater than 889 and the EC50 [3] is reported as greater than 121 µM. It also gave a CC50 [4] greater than 121 µM, an inhibition [5] of 40% and an IC50 [6] of 0.09 µM. The IC50 [7] was 7.79 µM and the IC50 [8] was 0.1 µM.
`O=C(Nc1ccc2c(c1)C(=O)N(O)C(=O)C2)c1ccc(F)cc1` gave an IC50 [1] of 7.1 µM, a Ratio IC50 [2] of 17.3 and an EC50 [3] greater than 120 µM. The CC50 [4] was greater than 120 µM, the inhibition [5] was 40% and the IC50 [6] was 0.41 µM.
In the case of `O=C1Cc2ccc(-c3ccccc3)cc2C(=O)N1O`, the IC50 [1] is reported as greater than 80 µM, the Ratio IC50 [2] is reported as greater than 47 and the EC50 [3] is reported as greater than 66 µM. The CC50 [4] was greater than 66 µM, the inhibition [5] was 40% and the IC50 [6] was 1.73 µM.
`CC(=O)Nc1ccc2c(c1)C(=O)N(O)C(=O)C2` showed an IC50 [1] of 40.7 µM, a Ratio IC50 [2] of 69 and an EC50 [3] of 148 µM. The CC50 [4] was greater than 250 µM, the inhibition [5] was 40% and the IC50 [6] was 0.59 µM.
`O=C(Nc1ccc2c(c1)C(=O)N(O)C(=O)C2)c1cccc([N+](=O)[O-])c1` gave an IC50 [1] of 10.8 µM, a Ratio IC50 [2] of 1.2 and an inhibition [5] of 40%. The IC50 [6] was 8.9 µM.
`O=C1Cc2ccc(Br)cc2C(=O)N1O` gave an IC50 [1] greater than 96 µM, a Ratio IC50 [2] greater than 166 and an EC50 [3] greater than 64 µM. For the same compound, the CC50 [4] was greater than 64 µM, the inhibition [5] was 40% and the IC50 [6] was 0.58 µM. It also gave an IC50 [7] of 1.4 µM and an IC50 [8] of 0.9 µM.
In the case of `O=C1Cc2ccc(-c3ccc(F)cc3)cc2C(=O)N1O`, the IC50 [1] is reported as 22.2 µM, the Ratio IC50 [2] is reported as 15.8 and the EC50 [3] is reported as greater than 46 µM. For the same compound, the CC50 [4] was greater than 46 µM, the inhibition [5] was 60% and the IC50 [6] was 1.47 µM.
`O=C1Cc2ccc([N+](=O)[O-])cc2C(=O)N1O` gave an IC50 [1] of 48 µM, a Ratio IC50 [2] of 5.6 and an EC50 [3] greater than 205 µM. The CC50 [4] was greater than 205 µM, the inhibition [5] was 40% and the IC50 [6] was 8.5 µM.
For `O=C1Cc2ccc(I)cc2C(=O)N1O`, the IC50 [1] was 58 µM, the Ratio IC50 [2] was 48.3 and the EC50 [3] was greater than 70 µM. For the same compound, the CC50 [4] was greater than 70 µM, the inhibition [5] was 40% and the IC50 [6] was 1.22 µM.
`O=C1Cc2ccc(Cl)cc2C(=O)N1O` gave an IC50 [1] of 28.9 µM, a Ratio IC50 [2] of 36.1 and an EC50 [3] greater than 48 µM. It also gave a CC50 [4] greater than 48 µM, an inhibition [5] of 40% and an IC50 [6] of 0.8 µM.
Compound `O=C(Cc1ccc(F)cc1)Nc1ccc2c(c1)C(=O)N(O)C(=O)C2` has an IC50 [1] of 35.3 µM, a Ratio IC50 [2] of 272 and an EC50 [3] greater than 116 µM. For the same compound, the CC50 [4] was greater than 116 µM, the inhibition [5] was 40% and the IC50 [6] was 0.13 µM. For the same compound, the IC50 [7] was 0.75 µM and the IC50 [8] was 0.02 µM.
Work on `O=C1Cc2ccc(O)cc2C(=O)N1O` yielded an IC50 [1] of 37.4 µM, a Ratio IC50 [2] of 17 and an EC50 [3] greater than 48 µM. For the same compound, the CC50 [4] was greater than 48 µM, the inhibition [5] was 40% and the IC50 [6] was 2.22 µM.
